# Experimental data as given in ChEMBL document CHEMBL4706664, “Rational drug design of 6-substituted 4-anilino-2-phenylpyrimidines for exploration of novel ABCG2 binding site” (Eur J Med Chem, 2021).
# Legend:
# [1] = molecular target: T1, Broad substrate specificity ATP-binding cassette transporter ABCG2 (Homo sapiens, UniProt Q9UNQ0); experiment: Inhibition of ABCG2 (unknown origin) expressed in MDCK-II cells assessed as reduction in pheophorbide A efflux measured after 2 hrs by flow cytometry; format: cell-based
# T1 sequence (Q9UNQ0 whole entry): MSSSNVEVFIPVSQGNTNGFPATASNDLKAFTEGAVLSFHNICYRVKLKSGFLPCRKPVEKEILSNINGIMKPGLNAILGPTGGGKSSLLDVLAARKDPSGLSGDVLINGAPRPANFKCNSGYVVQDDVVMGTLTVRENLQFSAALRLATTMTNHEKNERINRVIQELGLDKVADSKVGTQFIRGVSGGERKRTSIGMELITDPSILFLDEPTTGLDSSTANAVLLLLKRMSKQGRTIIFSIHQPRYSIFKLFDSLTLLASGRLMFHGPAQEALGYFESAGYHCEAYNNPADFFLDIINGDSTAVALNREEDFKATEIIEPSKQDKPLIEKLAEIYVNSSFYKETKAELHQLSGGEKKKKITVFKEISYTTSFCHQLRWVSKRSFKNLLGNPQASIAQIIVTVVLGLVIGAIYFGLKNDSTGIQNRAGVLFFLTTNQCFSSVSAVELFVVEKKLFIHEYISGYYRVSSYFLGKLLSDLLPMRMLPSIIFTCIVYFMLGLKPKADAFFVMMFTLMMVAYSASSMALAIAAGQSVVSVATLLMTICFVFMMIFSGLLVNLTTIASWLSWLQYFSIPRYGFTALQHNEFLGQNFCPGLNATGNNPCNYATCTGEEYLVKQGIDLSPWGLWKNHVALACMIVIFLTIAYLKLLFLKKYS
# Outline: (§1)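 Pheophorbide A accumulation in MDCK II BCRP cells, about 45,000 cells/well in Krebs-HEPES buffer pH 7.4. Compound dilutions were prepared at 0.316–100 µM, and 20 µL of 5 µM pheophorbide A was added. Incubated 2 h at 37 °C, 5% CO2. Fluorescence read by flow cytometry (ex 488 nm, em 695/50 nm). IC50 and Imax are mean ± SEM of at least three independent experiments.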
# [2] = tested on: ABCG2; experiment: Therapeutic index, ratio of GI50 for cytotoxicity against ABCG2 overexpressing MDCK-II cells to IC50 for inhibition of ABCG2 (unknown origin) expressed in MDCK-II cells; details: dog
# [3] = Cytotoxicity against wild-type MDCK-II cells assessed as reduction in cell viability measured after 72 hrs by MTT assay; format: cell-based, Canis lupus familiaris; details: dog
# Outline: (§2)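 MTT cell viability. Compound dilution series prepared in culture medium at 3.16 µM to 1 mM (dilution stock; added 20 µL to 180 µL cells). Seeding per well: MDCK II and MDCK II BCRP 2000, A2780 and A2780/ADR 8000, H69AR 20,000. Incubated 72 h, 37 °C, 5% CO2. MTT 5 mg/mL added for 60 min, formazan dissolved in DMSO, absorbance 570 nm (690 nm background). Medium = 100%, 10% DMSO = 0% viability. GI50 by four-parameter logistic fit. Mean ± SEM of at least three independent experiments.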
# [4] = molecular target: ATP-dependent translocase ABCB1 (Homo sapiens, UniProt P08183); experiment: Inhibition of ABCB1 (unknown origin) expressed in human A2780 ADR cells assessed as reduction in calcein AM efflux preincubated for 30 mins followed by calcein AM addition and measured at 60 secs interval for 1 hr by fluorescence assay; format: cell-based
# Outline: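 Calcein AM accumulation in A2780/ADR cells (30,000/well, Krebs-HEPES buffer pH 7.4). Cells preincubated with compound 30 min at 37 °C, 5% CO2. Then 20 µL of 3.125 µM calcein AM added. Fluorescence (ex 485/em 520 nm) read every 60 s for 1 h. […] Screening at 10 µM.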
# [5] = Cytotoxicity against ABCG2 overexpressing MDCK-II cells assessed as reduction in cell viability measured after 72 hrs by MTT assay; format: ADME, cell-based, Canis lupus familiaris; details: dog; outline: as §2
# [6] = molecular target: T2, ABCG2 (Homo sapiens, UniProt Q9UNQ0); experiment: Inhibition of ABCG2 (unknown origin) expressed in MDCK-II cells assessed as reduction in pheophorbide A efflux measured after 2 hrs by flow cytometry relative to Ko143; format: cell-based; details: MDCK-II cells expressing ABCG2, probe pheophorbide A, read-out: Imax; outline: as §1
# T2 sequence (Q9UNQ0 whole entry): T1 sequence (Q9UNQ0 whole entry)
# [7] = molecular target: ABCC1 (Homo sapiens, UniProt P33527); experiment: Inhibition of ABCC1 (unknown origin) expressed in human NCI-H69AR cells assessed as reduction in calcein AM efflux at 10 uM preincubated for 30 mins followed by calcein AM addition and measured at 60 secs interval for 1 hr by fluorescence assay relative to control; format: cell-based; details: NCI-H69AR cells expressing ABCC1, probe calcein AM, time 90 min
# [8] = Cytotoxicity against human A2780 cells assessed as reduction in cell viability measured after 72 hrs by MTT assay
# [9] = Cytotoxicity against ABCB1 over expressing human A2780 ADR cells assessed as reduction in cell viability measured after 72 hrs by MTT assay; format: ADME, cell-based; details: ABCB1 overexpressing A2780 ADR cells; outline: as §2
# [10] = Cytotoxicity against ABCC1 over expressing human NCI-H69AR cells assessed as reduction in cell viability measured after 72 hrs by MTT assay; format: ADME, cell-based; details: ABCC1 overexpressing NCI-H69AR cells; outline: as §2
# [11] = molecular target: ABCB1 (Homo sapiens, UniProt P08183); experiment: Inhibition of ABCB1 (unknown origin) expressed in human A2780 ADR cells assessed as reduction in calcein AM efflux at 10 uM preincubated for 30 mins followed by calcein AM addition and measured at 60 secs interval for 1 hr by fluorescence assay relative to control; format: cell-based; details: A2780 ADR cells expressing ABCB1, probe calcein AM, time 90 min
# Outline: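 Calcein AM accumulation in A2780/ADR cells (30,000/well, Krebs-HEPES buffer pH 7.4). Cells preincubated with compound 30 min at 37 °C, 5% CO2. Screening at 10 µM.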
# [12] = tested on: ABCB1; experiment: Therapeutic index, ratio of GI50 for cytotoxicity against ABCB1 over expressing human A2780 ADR cells to IC50 for inhibition of ABCB1 (unknown origin) expressed in human A2780 ADR cells; details: ABCB1 overexpressing A2780 ADR cells
# [13] = Cytotoxicity against ABCB1 over expressing human A2780 cells assessed as reduction in cell viability measured after 72 hrs by MTT assay; format: ADME, cell-based; details: in the assay text read “human A2780 cells” for “ABCB1 over expressing human A2780 cells”; outline: as §2
# Chain of ATP-dependent translocase ABCB1 (P08183 whole entry): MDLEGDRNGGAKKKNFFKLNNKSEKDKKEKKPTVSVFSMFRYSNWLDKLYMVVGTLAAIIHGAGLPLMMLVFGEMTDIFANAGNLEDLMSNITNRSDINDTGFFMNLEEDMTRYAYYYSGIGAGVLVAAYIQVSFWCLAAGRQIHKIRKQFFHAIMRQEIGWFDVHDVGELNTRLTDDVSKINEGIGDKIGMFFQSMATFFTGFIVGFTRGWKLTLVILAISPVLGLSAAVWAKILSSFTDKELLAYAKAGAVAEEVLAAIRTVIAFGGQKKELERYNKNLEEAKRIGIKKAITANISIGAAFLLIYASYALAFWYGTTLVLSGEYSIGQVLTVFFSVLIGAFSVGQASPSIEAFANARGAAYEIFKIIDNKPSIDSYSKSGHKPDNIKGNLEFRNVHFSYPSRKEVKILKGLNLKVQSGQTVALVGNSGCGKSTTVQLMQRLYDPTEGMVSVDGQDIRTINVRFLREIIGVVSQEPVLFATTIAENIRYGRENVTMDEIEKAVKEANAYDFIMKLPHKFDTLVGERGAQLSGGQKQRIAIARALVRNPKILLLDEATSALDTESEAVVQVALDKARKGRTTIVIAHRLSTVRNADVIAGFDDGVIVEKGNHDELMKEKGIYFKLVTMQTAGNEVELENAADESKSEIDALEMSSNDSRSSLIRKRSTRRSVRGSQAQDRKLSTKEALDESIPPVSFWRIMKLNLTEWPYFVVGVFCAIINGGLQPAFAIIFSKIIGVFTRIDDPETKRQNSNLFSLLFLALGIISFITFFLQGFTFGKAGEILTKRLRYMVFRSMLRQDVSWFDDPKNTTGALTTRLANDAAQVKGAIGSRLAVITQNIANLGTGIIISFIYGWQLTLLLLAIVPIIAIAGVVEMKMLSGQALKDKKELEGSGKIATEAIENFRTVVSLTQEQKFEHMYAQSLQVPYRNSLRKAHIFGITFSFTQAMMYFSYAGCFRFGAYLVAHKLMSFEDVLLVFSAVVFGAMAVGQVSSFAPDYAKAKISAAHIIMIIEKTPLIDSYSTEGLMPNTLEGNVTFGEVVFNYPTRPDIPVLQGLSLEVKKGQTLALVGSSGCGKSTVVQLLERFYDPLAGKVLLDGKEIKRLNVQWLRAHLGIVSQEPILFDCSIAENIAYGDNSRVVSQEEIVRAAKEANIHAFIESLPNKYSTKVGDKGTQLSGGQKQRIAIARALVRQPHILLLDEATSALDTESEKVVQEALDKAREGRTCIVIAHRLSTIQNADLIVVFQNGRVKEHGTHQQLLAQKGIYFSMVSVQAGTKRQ
# Chain of ABCB1 (Homo sapiens, UniProt P08183) (P08183 whole entry): as above
# Chain of ABCC1 (P33527 whole entry): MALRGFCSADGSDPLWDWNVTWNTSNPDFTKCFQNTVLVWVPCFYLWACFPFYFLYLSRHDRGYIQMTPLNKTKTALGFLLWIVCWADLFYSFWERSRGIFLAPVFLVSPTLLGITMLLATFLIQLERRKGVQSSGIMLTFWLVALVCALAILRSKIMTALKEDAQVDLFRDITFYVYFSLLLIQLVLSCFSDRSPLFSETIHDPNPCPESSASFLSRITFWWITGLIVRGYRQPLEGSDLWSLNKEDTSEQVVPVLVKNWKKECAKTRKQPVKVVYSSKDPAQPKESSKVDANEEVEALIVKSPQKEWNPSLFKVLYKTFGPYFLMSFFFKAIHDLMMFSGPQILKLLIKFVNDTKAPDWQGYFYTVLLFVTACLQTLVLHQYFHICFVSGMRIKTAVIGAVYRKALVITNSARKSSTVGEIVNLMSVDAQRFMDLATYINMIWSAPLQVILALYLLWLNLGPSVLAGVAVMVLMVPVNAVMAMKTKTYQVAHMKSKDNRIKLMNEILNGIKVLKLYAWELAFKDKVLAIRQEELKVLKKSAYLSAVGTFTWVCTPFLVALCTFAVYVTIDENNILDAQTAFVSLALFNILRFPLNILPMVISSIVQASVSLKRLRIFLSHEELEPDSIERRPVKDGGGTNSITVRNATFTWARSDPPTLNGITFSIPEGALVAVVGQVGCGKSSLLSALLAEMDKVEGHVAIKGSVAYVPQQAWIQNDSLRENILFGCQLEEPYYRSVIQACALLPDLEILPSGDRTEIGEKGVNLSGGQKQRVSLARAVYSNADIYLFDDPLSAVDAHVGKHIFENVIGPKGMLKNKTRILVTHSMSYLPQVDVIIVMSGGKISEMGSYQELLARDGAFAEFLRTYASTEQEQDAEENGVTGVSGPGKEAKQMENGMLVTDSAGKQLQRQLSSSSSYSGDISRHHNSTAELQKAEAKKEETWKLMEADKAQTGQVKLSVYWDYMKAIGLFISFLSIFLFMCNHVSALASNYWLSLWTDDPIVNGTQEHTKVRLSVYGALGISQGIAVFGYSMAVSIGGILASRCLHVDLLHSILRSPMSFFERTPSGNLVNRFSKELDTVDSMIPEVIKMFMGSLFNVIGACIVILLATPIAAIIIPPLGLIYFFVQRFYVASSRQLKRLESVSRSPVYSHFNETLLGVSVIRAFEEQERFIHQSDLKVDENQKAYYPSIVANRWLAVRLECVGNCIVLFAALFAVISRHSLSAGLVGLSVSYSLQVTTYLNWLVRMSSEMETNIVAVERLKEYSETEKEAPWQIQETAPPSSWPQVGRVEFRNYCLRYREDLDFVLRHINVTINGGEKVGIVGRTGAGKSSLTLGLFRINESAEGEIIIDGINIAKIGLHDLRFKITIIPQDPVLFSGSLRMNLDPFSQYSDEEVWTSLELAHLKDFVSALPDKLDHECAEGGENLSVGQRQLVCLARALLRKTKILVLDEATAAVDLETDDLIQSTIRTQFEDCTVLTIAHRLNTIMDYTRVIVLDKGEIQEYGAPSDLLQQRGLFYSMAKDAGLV
SMILES,IC50 [1],selectivity ratio [2],GI50 at 72 h [3],IC50 ([4]; a2780 adr),GI50 at 72 h [5],Emax at 2 h [6],"inhibition at 1 h, 10 µM [7]",GI50 at 72 h [8],GI50 at 72 h [9],GI50 at 72 h [10],"inhibition at 1 h, 10 µM [11]",IC50 ([4]; read-out: IC50),selectivity ratio [12],GI50 at 72 h [13]
N#Cc1ccc(Nc2cc(-c3ccccc3)nc(-c3ccccc3)n2)cc1,4.41 µM,4.96,25.1 µM,Not Active,21.9 µM,100%,–,–,–,–,–,–,–,–
CC(C)Nc1cc(Nc2ccc(C#N)cc2)nc(-c2ccccc2)n1,0.763 µM,–,5.58 µM,–,5.06 µM,101%,> 20%,13.3 µM,8.09 µM,21.4 µM,> 20%,6.42 µM,–,–
CCCCNc1cc(Nc2ccc(C#N)cc2)nc(-c2ccccc2)n1,0.5 µM,12.2,8.32 µM,–,6.08 µM,73%,–,–,–,–,> 20%,6.62 µM,–,–
N#Cc1ccc(Nc2cc(NCCCc3ccccc3)nc(-c3ccccc3)n2)cc1,0.096 µM,38.4,5.03 µM,Not Active,3.64 µM,61%,–,–,–,–,–,–,–,–
N#Cc1ccc(Nc2cc(NCc3ccncc3)nc(-c3ccccc3)n2)cc1,0.435 µM,23.1,10.7 µM,–,10 µM,78%,–,–,–,–,> 20%,4.26 µM,–,–
N#Cc1ccc(Nc2ccnc(-c3ccccc3)n2)cc1,0.189 µM,–,–,–,–,–,–,–,–,–,–,–,–,–
N#Cc1ccc(Nc2cc(Nc3ccccc3O)nc(-c3ccccc3)n2)cc1,0.223 µM,20.7,4.23 µM,–,4.61 µM,86%,–,–,9.96 µM,–,> 20%,2.98 µM,3.34,9.07 µM
CCCNc1cc(Nc2ccc(C#N)cc2)nc(-c2ccccc2)n1,0.293 µM,–,8.34 µM,–,6.56 µM,89%,> 20%,15.1 µM,12.3 µM,23 µM,> 20%,5.9 µM,–,–
N#Cc1ccc(Nc2cc(NCc3ccccc3)nc(-c3ccccc3)n2)cc1,0.283 µM,38,4.19 µM,–,10.7 µM,99%,–,–,–,–,> 20%,4.47 µM,–,–
CCc1c2c(nc3ccc(O)cc13)-c1cc3c(c(=O)n1C2)COC(=O)[C@]3(O)CC [7-ETHYL-10-HYDROXYCAMPTOTHECIN],–,–,0.139 µM,–,–,–,–,–,–,–,–,–,–,–
